Values after ≈ are worked out from the molar mass of the structure shown.
Key:
Format in all cases: functional
HeLa = test: Cytotoxicity against human HeLa cells after 3 days by MTT assay; conditions: 72 h, read-out: ED50 (the source's name)
In short: (§1)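 Cells grown in RPMI-1640 and seeded in 96-well plates for 4 h before samples were added at four concentrations. Incubation at 37 °C for 3 days, then MTT added for 5 h. Medium removed, formazan dissolved in DMSO with 10 min shaking, absorbance read at 550 nm. ED50 reported in µg/mL.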

DLD-1 = test: Cytotoxicity against human DLD1 cells after 3 days by MTT assay; conditions: DLD-1, 72 h, read-out: ED50 (the source's name); in short: as §1
A549 = test: Cytotoxicity against human A549 cells after 3 days by MTT assay; conditions: A549, 72 h, read-out: ED50 (the source's name); in short: as §1
[1] = Cytotoxicity against human Medulloblastoma cells after 3 days by MTT assay; conditions: Medulloblastoma cell, 72 h, read-out: ED50 (the source's name); in short: as §1
KB = test: Cytotoxicity against human KB cells after 3 days by MTT assay; conditions: 72 h, read-out: ED50 (the source's name); in short: as §1
MCF7 = test: Cytotoxicity against human MCF7 cells after 3 days by MTT assay; conditions: MCF7, 72 h, read-out: ED50 (the source's name); in short: as §1

| SMILES | EC50 (HeLa) [µg/mL] | EC50 (DLD-1) [µg/mL] | EC50 (A549) [µg/mL] | EC50 [1] [µg/mL] | EC50 (KB) [µg/mL] | EC50 (MCF7) [µg/mL] |
| --- | --- | --- | --- | --- | --- | --- |
| COc1cccc2c1C(=O)c1c(O)c3c(c(O)c1C2=O)C[C@@](O)(C(=O)CO)C[C@@H]3O[C@H]1C[C@H](N)[C@H](O)[C@H](C)O1 [DOXORUBICIN] | 0.1 (≈ 0.184 µM) | 0.1 (≈ 0.184 µM) | 0.1 (≈ 0.184 µM) | 0.1 (≈ 0.184 µM) | 0.1 (≈ 0.184 µM) | 0.1 (≈ 0.184 µM) |
| COc1cc(/C=C/C(=O)OC[C@H]2O[C@@](CO)(O[C@H]3O[C@H](COC(C)=O)[C@@H](OC(C)=O)[C@H](O)[C@H]3O)[C@@H](OC(=O)/C=C/c3ccc(O)c(OC)c3)[C@@H]2O)ccc1O [SMILASIDE A] | 8.9 (≈ 11.4 µM) | 11.6 (≈ 14.9 µM) | 7.1 (≈ 9.12 µM) | 11.3 (≈ 14.5 µM) | 11.2 (≈ 14.4 µM) | 10.8 (≈ 13.9 µM) |
| COc1cc(/C=C/C(=O)OC[C@H]2O[C@@](CO)(O[C@H]3O[C@H](CO)[C@@H](O)[C@H](O)[C@H]3OC(C)=O)[C@@H](OC(=O)/C=C/c3ccc(O)c(OC)c3)[C@@H]2O)ccc1O [SMILASIDE B] | > 20 | > 20 | 12 (≈ 16.3 µM) | 9.4 (≈ 12.8 µM) | > 20 | 10.3 (≈ 14 µM) |
| COc1cc(/C=C/C(=O)OC[C@H]2O[C@@](COC(=O)/C=C/c3ccc(O)cc3)(O[C@H]3O[C@H](CO)[C@@H](O)[C@H](O)[C@H]3O)[C@@H](OC(=O)/C=C/c3ccc(O)c(OC)c3)[C@@H]2O)ccc1O [SMILASIDE C] | > 20 | > 20 | > 20 | > 20 | > 20 | > 20 |
| COc1cc(/C=C/C(=O)OC[C@H]2O[C@@](COC(=O)/C=C/c3ccc(O)cc3)(O[C@H]3O[C@H](CO)[C@@H](O)[C@H](O)[C@H]3O)[C@@H](OC(=O)/C=C/c3ccc(O)c(OC)c3)[C@@H]2OC(C)=O)ccc1O [SMILASIDE D] | 7.3 (≈ 8.27 µM) | 2.7 (≈ 3.06 µM) | 8.4 (≈ 9.51 µM) | 11.9 (≈ 13.5 µM) | 13 (≈ 14.7 µM) | > 20 |
| COc1cc(/C=C/C(=O)OC[C@H]2O[C@@](COC(=O)/C=C/c3ccc(O)cc3)(O[C@H]3O[C@H](COC(C)=O)[C@@H](O)[C@H](O)[C@H]3O)[C@@H](OC(=O)/C=C/c3ccc(O)c(OC)c3)[C@@H]2O)ccc1O [SMILASIDE E] | 5.1 (≈ 5.78 µM) | 4.5 (≈ 5.1 µM) | 12.4 (≈ 14 µM) | 12.2 (≈ 13.8 µM) | 5.5 (≈ 6.23 µM) | 13 (≈ 14.7 µM) |
| COc1cc(/C=C/C(=O)OC[C@H]2O[C@@](COC(=O)/C=C/c3ccc(O)cc3)(O[C@H]3O[C@H](COC(C)=O)[C@@H](O)[C@H](O)[C@H]3OC(C)=O)[C@@H](OC(=O)/C=C/c3ccc(O)cc3)[C@@H]2O)ccc1O [SMILASIDE F] | 8.3 (≈ 9.28 µM) | 5 (≈ 5.59 µM) | > 20 | > 20 | 9 (≈ 10.1 µM) | 13 (≈ 14.5 µM) |

— ChEMBL document CHEMBL1151263, “Cytotoxic phenylpropanoid glycosides from the stems of Smilax china” (2005)
